Measurements as given in ChEMBL document CHEMBL1148591, “Isothiazolopyridones: synthesis, structure, and biological activity of a new class of antibacterial agents” (J Med Chem, 2006).
pIC50: −log10 of the molar value. Values after ≈ are worked out from the molar mass of the structure shown. Active and inactive are the calls of the source. No cut-off for these calls is given here.

Experiments:
DNA gyrase = DNA gyrase (Escherichia coli, UniProt P0AES4+P0AES6); test: Inhibition of DNA gyrase supercoiling in Escherichia coli ATCC 25922; assay type: protein-complex assay
[1] = molecular target: DNA topoisomerase 4 subunit A (Staphylococcus aureus, UniProt P0C1U9); test: Inhibition of topoisomerase 4 decatenation in Staphylococcus aureus ATCC 29213
Chain of DNA topoisomerase 4 subunit A (P0C1U9 whole entry): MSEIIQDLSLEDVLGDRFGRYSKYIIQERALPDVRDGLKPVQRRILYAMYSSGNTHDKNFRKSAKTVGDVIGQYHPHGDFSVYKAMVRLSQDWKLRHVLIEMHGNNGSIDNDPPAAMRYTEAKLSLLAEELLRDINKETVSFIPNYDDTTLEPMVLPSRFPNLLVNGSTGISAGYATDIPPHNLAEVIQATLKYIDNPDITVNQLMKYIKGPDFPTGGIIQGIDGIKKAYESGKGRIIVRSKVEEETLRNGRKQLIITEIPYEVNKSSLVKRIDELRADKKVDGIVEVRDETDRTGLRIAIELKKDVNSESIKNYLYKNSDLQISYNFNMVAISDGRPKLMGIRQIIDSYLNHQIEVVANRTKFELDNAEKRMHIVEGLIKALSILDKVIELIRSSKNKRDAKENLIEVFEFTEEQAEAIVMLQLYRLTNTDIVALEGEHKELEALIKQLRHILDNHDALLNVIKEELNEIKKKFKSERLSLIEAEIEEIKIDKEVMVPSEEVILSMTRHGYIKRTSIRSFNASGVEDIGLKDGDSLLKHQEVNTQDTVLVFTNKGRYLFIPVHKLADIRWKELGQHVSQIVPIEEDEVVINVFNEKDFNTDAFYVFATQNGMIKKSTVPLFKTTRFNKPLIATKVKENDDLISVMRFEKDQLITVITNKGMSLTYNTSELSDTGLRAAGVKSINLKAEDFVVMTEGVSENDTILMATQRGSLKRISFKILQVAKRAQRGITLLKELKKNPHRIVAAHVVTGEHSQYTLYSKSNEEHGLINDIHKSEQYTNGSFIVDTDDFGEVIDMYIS

[2] = molecular target: DNA topoisomerase II (Homo sapiens) (UniProt P11388+Q02880); test: Activity against human topoisomerase 2; assay type: protein assay
Procedure, shortened: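 Human topoisomerase II DNA cleavage assay. The read-out is EC₂, the drug concentration that enhances enzyme-mediated cleavage of double-stranded DNA 2-fold.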

Escherichia coli = test: Antibacterial activity against Escherichia coli ATCC 25922; assay type: functional
[3] = molecular target: DNA gyrase (Staphylococcus aureus) (UniProt P0A0K8+P20831); test: Inhibition of DNA gyrase supercoiling in Staphylococcus aureus ATCC 29213; assay type: protein-complex assay
Chain of DNA gyrase (Staphylococcus aureus) (P0A0K8 2-644 limits assumed): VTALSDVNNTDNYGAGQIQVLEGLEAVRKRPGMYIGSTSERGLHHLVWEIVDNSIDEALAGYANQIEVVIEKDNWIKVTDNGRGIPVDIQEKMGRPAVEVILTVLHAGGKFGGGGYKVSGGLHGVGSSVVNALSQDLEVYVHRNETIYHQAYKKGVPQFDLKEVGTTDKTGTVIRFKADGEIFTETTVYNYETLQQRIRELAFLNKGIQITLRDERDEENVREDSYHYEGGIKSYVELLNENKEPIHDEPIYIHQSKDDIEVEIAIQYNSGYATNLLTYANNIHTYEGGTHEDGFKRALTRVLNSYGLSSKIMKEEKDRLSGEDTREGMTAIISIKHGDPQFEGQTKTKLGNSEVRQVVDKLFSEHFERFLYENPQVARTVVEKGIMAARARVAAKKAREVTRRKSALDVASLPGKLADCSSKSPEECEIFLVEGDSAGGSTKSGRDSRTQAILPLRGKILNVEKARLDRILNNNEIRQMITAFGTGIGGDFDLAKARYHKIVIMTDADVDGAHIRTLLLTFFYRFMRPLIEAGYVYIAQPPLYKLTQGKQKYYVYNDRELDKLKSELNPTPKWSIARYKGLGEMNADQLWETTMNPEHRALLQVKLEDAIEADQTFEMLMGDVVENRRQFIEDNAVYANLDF
Chain of DNA gyrase (Staphylococcus aureus) (P20831 whole entry partner): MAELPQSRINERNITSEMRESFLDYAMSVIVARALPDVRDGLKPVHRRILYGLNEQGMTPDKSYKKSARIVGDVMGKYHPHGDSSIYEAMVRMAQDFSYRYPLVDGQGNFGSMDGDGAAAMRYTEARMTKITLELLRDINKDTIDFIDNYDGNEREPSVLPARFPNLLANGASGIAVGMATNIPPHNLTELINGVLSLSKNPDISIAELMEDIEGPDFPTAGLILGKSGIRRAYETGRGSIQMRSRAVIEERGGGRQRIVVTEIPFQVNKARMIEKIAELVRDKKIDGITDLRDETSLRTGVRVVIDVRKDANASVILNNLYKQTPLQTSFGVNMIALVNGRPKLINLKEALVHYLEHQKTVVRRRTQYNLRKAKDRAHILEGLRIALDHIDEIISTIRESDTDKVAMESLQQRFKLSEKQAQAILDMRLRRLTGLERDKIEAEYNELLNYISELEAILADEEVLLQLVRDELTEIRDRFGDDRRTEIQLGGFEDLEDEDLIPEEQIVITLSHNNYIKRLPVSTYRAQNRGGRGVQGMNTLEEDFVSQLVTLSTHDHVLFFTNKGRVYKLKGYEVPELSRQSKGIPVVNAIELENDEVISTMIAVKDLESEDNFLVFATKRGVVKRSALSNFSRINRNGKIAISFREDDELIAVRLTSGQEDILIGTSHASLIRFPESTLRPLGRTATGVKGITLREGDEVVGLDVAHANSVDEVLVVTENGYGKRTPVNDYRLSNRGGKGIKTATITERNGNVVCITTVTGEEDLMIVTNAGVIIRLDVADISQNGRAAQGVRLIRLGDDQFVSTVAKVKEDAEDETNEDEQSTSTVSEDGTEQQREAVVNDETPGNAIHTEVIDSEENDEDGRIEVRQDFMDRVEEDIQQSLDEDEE

Staphylococcus aureus = test: Antibacterial activity against Staphylococcus aureus ATCC 29213; assay type: functional

SMILES	pIC50 (DNA gyrase)	pIC50 [1]	Activity [2]	MIC (Escherichia coli) [mg/L]	Activity [3]	MIC (Staphylococcus aureus) [mg/L]
CCc1c2s[nH]c(=O)c2c(=O)n2ccc(N3CCNCC3)cc12	4.85	4.43	inactive	4 (≈ 12.1 µM)	inactive	16 (≈ 48.4 µM)
CCn1cc(C(=O)O)c(=O)c2cc(F)c(N3CCNCC3)cc21 [NORFLOXACIN]	–	–	–	0.06 (≈ 0.188 µM)	–	0.5 (≈ 1.57 µM)
O=C(O)c1cn(C2CC2)c2cc(N3CCNCC3)c(F)cc2c1=O [CIPROFLOXACIN]	–	–	–	–	–	0.25 (≈ 0.754 µM)
CCc1c2s[nH]c(=O)c2c(=O)n2ccc(-c3cc(C)nc(C)c3)cc12	6.70	5.20	inactive	1 (≈ 2.85 µM)	inactive	0.125 (≈ 0.356 µM)
CCc1c2s[nH]c(=O)c2c(=O)n2ccc(-c3ccncc3)cc12	6.40	5.09	inactive	0.25 (≈ 0.773 µM)	inactive	0.125 (≈ 0.387 µM)
CCc1c2s[nH]c(=O)c2c(=O)n2ccc(N3CCC(N(C)C)C3)cc12 (racemic)	4.62	4.10	inactive	4 (≈ 11.2 µM)	inactive	8 (≈ 22.3 µM)
